The text below walks through data of ChEMBL document CHEMBL1150122, “A new cytotoxic epothilone from modified polyketide synthases heterologously expressed in Myxococcus xanthus” (J Nat Prod, 2002).

By IC50 is commonly meant the midpoint of a concentration-inhibition curve. Low readings indicate inhibition by little substance, high ones a need for much substance.

The structures appear in SMILES notation. Calls of active or inactive are those of the source. No cut-off for these calls is given here.

One assay deals with NCI/ADR-RES. The experiment in a line: Cytotoxicity against human NCI/ADR-RES cells after 3 days by SRB assay. The class given is functional, cell-based. Particulars: 72 h. The method, boiled down: (§1)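 Cells kept in RPMI 1640 with 10% FBS and 2 mM L-glutamine, 37 °C, 5% CO2. Trypsinized cells seeded at 5000–7500 per well; compound added 20 h later across 0.001–1000 nM in growth medium. After 3 days, fixed with 10% TCA (4 °C, 1 h), stained 0.2% SRB/1% acetic acid 20 min, dye extracted with 10 mM Tris base, absorbance read at 515 nm.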

For assay [1], the system named is HL-60. The experiment in a line: Cytotoxicity against mitoxantrone-resistant human HL60 cells after 3 days by SRB assay. The format is functional, cell-based. The conditions noted are these: HL-60, 72 h. The method, boiled down: as §1
For a further assay, the system named is NCI-H460. In words: Cytotoxicity against human NCI-H460 cells after 3 days by SRB assay. The class given is functional, cell-based. Particulars: NCI-H460, 72 h. In a few lines: as §1
In general terms: Sulforhodamine B stains cellular protein and so reports cell mass.

Assay [2] relates to CCRF-CEM. In words: Cytotoxicity against camptothecin-resistant human CCRF-CEM cells after 3 days by SRB assay. The class given is functional, cell-based. Particulars: 72 h. In a few lines: as §1
The subject of another assay is SF-268. The experiment in a line: Cytotoxicity against human SF268 cells after 3 days by SRB assay. The class given is functional, cell-based. The conditions noted are these: SF-268, 72 h. In a few lines: as §1
Assay [3] concerns CCRF-CEM. The experiment in a line: Cytotoxicity against human CCRF-CEM cells after 3 days by SRB assay. The format is functional, cell-based. The conditions noted are these: 72 h. The method, boiled down:
as §1

The subject of another assay is MCF7. The experiment in a line: Cytotoxicity against human MCF7 cells after 3 days by SRB assay. The class given is functional, cell-based. Particulars: MCF7, 72 h. In a few lines:
as §1

The subject of assay [4] is HL-60. In words: Cytotoxicity against human HL60 cells after 3 days by SRB assay. The class given is functional, cell-based. The conditions noted are these: HL-60, 72 h. In a few lines: as §1
The target in another assay is Tubulin (Homo sapiens) (UniProt P68371+Q9H4B7+P0DPH7+P68366+Q13509+Q71U36+P04350+Q3ZCM7+P07437+P68363+Q9BQE3+Q6PEY2+Q13885+Q9BVA1+Q9BUF5). In words: […] in human MCF7 cells at 1 uM after 2 hrs by SDS-PAGE. The format is cell-based. The method, boiled down: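 Confluent MCF-7 cells in 35 mm dishes treated with 1 μM compound for 0, 1 and 2 h at 37 °C. Lysates spun 18000g, 12 min, to separate soluble tubulin (supernatant) from polymerized tubulin (pellet).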

For `CC1=C/C[C@@H](/C(C)=C/c2csc(C)n2)OC(=O)C[C@H](O)C(C)(C)C(=O)[C@H](C)[C@@H](O)[C@@H](C)C\C=C\1`, the IC50 stood at 0.035 µM with NCI/ADR-RES; 0.018 µM with HL-60 [1]; 0.034 µM in the assay on NCI-H460; 0.011 µM in the assay with CCRF-CEM [2]; 0.04 µM with SF-268; 0.023 µM in the assay on CCRF-CEM [3]. In addition, the figures for the half-inhibitory concentration (IC50) with MCF7 and in the assay with HL-60 [4] were 0.028 µM and 0.025 µM, respectively. The outcome at Tubulin (Homo sapiens) was Active.

Consider `C/C1=C/C[C@@H](/C(C)=C/c2csc(C)n2)OC(=O)C[C@H](O)C(C)(C)C(=O)[C@H](C)[C@@H](O)[C@@H](C)CCC1` [EPOTHILONE D], for which the IC50 came to 0.03 µM with NCI/ADR-RES; 0.01 µM in the assay with HL-60 [1]; 0.008 µM in the assay on NCI-H460; 0.015 µM with CCRF-CEM [2]; 0.014 µM in the assay on SF-268; 0.022 µM in the assay on CCRF-CEM [3]. The IC50 with MCF7 and in the assay with HL-60 [4] was 0.008 µM throughout.
